Data on nine molecules can be found in ChEMBL document CHEMBL3243963, “Drugs derived from cannabinoids. 7. Tachycardia and analgesia structure-activity relationships in delta9-tetrahydrocannabinol and some synthetic analogues” (J Med Chem, 1978).

As a reminder, the ED50 is the midpoint of the dose-response relation.

The test system of one data set is Rattus norvegicus. The data set is described as follows: Toxicity in ip dosed Wistar rat assessed as tachycardia. Type of data set: organism-based. As to conditions: in vivo. Put shortly:
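Conscious rats on a warming plate, with rectal temperature kept below 39 °C. Heart rate taken from tail pulse sound (piezo contact microphone, tachograph). Agents given ip in absolute ethanol or distilled water according to solubility. Maximum heart-rate increase plotted against log dose. ED50 with 95% confidence limits by computerized Litchfield–Wilcoxon. Five, six or twelve rats per dose depending on compound.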

The subject of data set [1] is Mus musculus. In words: Analgesic activity in po dosed mouse by hot plate test. Type of data set: functional. The procedure, abridged:
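Mouse hot-plate antinociception after oral dosing, ten mice per dose. ED50 with 95% confidence limits by computerized Litchfield–Wilcoxon method.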
In general terms: Hot-plate and tail-flick tests time the reaction to a heat stimulus.

The test system of data set [2] is Mus musculus. In words: Analgesic activity in po dosed mouse by anti-writhing test. Type of data set: functional. Put shortly: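 Mouse antiwrithing test after oral dosing, five mice per dose. ED50 (half-maximal effect dose) with 95% confidence limits by computerized modification of Litchfield–Wilcoxon.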
For orientation: In writhing tests, fewer writhes than in controls are read as antinociception.

As for `C#CCN1CCC2=C(C1)c1c(OC(=O)C(C)CCN3CCCCC3C)cc(C(C)C(C)CCCCC)cc1OC2(C)C.Cl` (stereo unspecified), the Activity result with Rattus norvegicus is “Dose-dependent effect”. Besides, the ED50 in the data set with Rattus norvegicus came out at 0.53 mg/kg; in the data set with Mus musculus [1], 3.8 mg/kg; in the data set with Mus musculus [2], 7.3 mg/kg.
On the same counts, the results for `C#CCN1CCC2=C(C1)c1c(OC(=O)C(C)CCN3CCCCC3)cc(C(C)C(C)CCCCC)cc1OC2(C)C.Cl` (stereo unspecified) are “Dose-dependent effect”, 0.4 mg/kg, 4.6 mg/kg and 12.2 mg/kg.
On the same counts, the results for `Br.CCCCCc1cc(OC(=O)CCCN2CCOCC2)c2c(c1)OC(C)(C)[C@@H]1CCC(C)=C[C@@H]21` are “Dose-dependent effect”, 0.092 mg/kg, 168 mg/kg and more than 40 mg/kg.
On the same counts, the results for `Br.CCCCCC(C)C(C)c1cc(OC(=O)CCCN2CCOCC2)c2c(c1)OC(C)(C)C1=C2CC(C)CC1` (stereo unspecified) are “Dose-dependent effect”, 2.13 mg/kg, 0.5 mg/kg and 2.3 mg/kg.
On to `C#CCN1CCC2=C(C1)c1c(OC(=O)CCCN3CCCCC3)cc(C(C)C(C)CCCCC)cc1OC2(C)C.Cl` (stereo unspecified) [NABITAN HYDROCHLORIDE], for which the Activity entry in the data set with Rattus norvegicus was “Dose-dependent effect”. For the same molecule, the ED50 in the data set on Rattus norvegicus was 0.11 mg/kg; in the data set with Mus musculus [1], 5.3 mg/kg; in the data set with Mus musculus [2], 12 mg/kg.
With `CCCCCC(C)C(C)c1cc(O)c2c(c1)OC(C)(C)C1=C2CC(C)CC1` (mixture of isomers), in the data set with Rattus norvegicus, the Activity result is “Dose-dependent effect”. Moreover, the ED50 with Rattus norvegicus was 0.31 mg/kg; in the data set on Mus musculus [1], 9.3 mg/kg; in the data set on Mus musculus [2], 3 mg/kg.
On the same counts, the results for `CCCCCc1cc(O)c2c(c1)OC(C)(C)[C@@H]1CCC(C)=C[C@@H]21` [DRONABINOL] are “Dose-dependent effect”, 0.062 mg/kg, more than 100 mg/kg and 43 mg/kg.
On the same counts, the results for `C#CCN1CCC2=C(C1)c1c(O)cc(C(C)C(C)CCCCC)cc1OC2(C)C` (stereo unspecified) are “Dose-dependent effect”, 0.061 mg/kg, 7.7 mg/kg and 4.3 mg/kg.
On the same counts, the results for `CCCCCC(C)C(C)c1cc(OC(=O)CCCN2CCCCC2)c2c(c1)OC(C)(C)C1=C2CC(C)CC1.Cl` (stereo unspecified) are “Dose-dependent effect”, 1.92 mg/kg, 15 mg/kg and 25.9 mg/kg.
